According to ChEMBL document CHEMBL1135865, “Novel guanidine-based inhibitors of inosine monophosphate dehydrogenase” (Bioorg Med Chem Lett, 2002):

These molecules were tested on CCRF-CEM (assay: Inhibitory concentration against human T-lymphoblast CEM cell line (ATCC) by CEM proliferation assay.).
Format: functional, cell-based
Procedure, shortened: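 CEM human T-lymphoblasts in RPMI 1640 with 10% heat-inactivated FBS plus penicillin/streptomycin, seeded 3000 cells/well with 0.5% DMSO. Compounds tested in triplicate from 10 uM top final concentration, 3-fold serial dilutions. Cells held 72 h in 5% CO2 humidified atmosphere. Viability measured by Alamar Blue (10% v/v, final 5 h), fluorescence at 530/590 nm.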

IC50 [nM]	SMILES
410	COc1cc(N/C(=N/c2cccc(C/N=C(\NC#N)Oc3ccccc3)c2)NC#N)ccc1-c1cnco1

Each molecule was assayed against T1, Inosine-5'-monophosphate dehydrogenase 2 (Homo sapiens, UniProt P12268) (assay: The compound was tested for it's in vitro inhibitor potency against inosine monophosphate dehydrogenase II (IMPDH II)).
Procedure, shortened: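 Human type II IMPDH purified from E. coli expressing the gene; 40 nM enzyme, 400 µM IMP, 2 mM DTT in 0.1 M Tris, 0.1 M KCl, 3 mM EDTA pH 8.0; final DMSO 2.5%. Started with NAD (final 400 µM); after 2 h at 25 °C, NADH read at 340 nm. IC50 for 50% inhibition of NADH accumulation from 4-parameter logistic fit.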

IC50 [nM]	SMILES
110	COc1cc(N/C(=N/C#N)Nc2cccc(CNC(=O)OCC3CCOC3)c2)ccc1-c1cnco1 (stereo not drawn)
> 3000	COc1cc(N=C(N)Nc2cccc(C)c2)ccc1-c1cnco1

Each molecule was assayed against T1, Inosine-5'-monophosphate dehydrogenase 2 (assay: In vitro inhibition of Inosine-5'-monophosphate dehydrogenase 2.).
Procedure, shortened: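 Human type II IMPDH purified from E. coli expressing the gene; 40 nM enzyme, 400 µM IMP, 2 mM DTT in 0.1 M Tris, 0.1 M KCl, 3 mM EDTA pH 8.0; final DMSO 2.5%. Started with NAD (final 400 µM); after 2 h at 25 °C, NADH read at 340 nm.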

SMILES	IC50 [nM]
COc1cc(NC(=O)Nc2cccc(C)c2)ccc1-c1cnco1	19
COc1cc(N=C(N)NC(=O)c2ccccc2)ccc1-c1cnco1	800
CN/C(=N\c1ccc(-c2cnco2)c(OC)c1)Nc1cccc(C)c1	> 3000
COc1cc(N/C(=N/c2cccc(CO)c2)NC#N)ccc1-c1cnco1	280
COc1cc(NC(=N)NC#N)ccc1-c1cnco1	330
COc1cc(N=C(NC(C)=O)Nc2cccc(C)c2)ccc1-c1cnco1	> 1000
CCOC(=O)N=C(Nc1cccc(C)c1)Nc1ccc(-c2cnco2)c(OC)c1	740
COc1cc(N/C(=N/c2cccnc2)NC#N)ccc1-c1cnco1	320
COc1cc(NC(=NC#N)Nc2cccc(CNC(=O)O[C@H]3CCOC3)c2)ccc1-c1cnco1	340
CON/C(=N\c1ccc(-c2cnco2)c(OC)c1)Nc1cccc(C)c1	660
COc1cc(NC(=NC#N)NCc2cccc(C)c2)ccc1-c1cnco1	1100
COc1cc(NC(=NC#N)Nc2cccc(CNC(=O)NCC3CCCO3)c2)ccc1-c1cnco1 (stereo not drawn)	180

Next, values leading:

IC50 [nM]	SMILES
2200	COc1cc(NC(=NC#N)Nc2ccccc2C)ccc1-c1cnco1
1500	COc1cc(N/C(=N/C#N)Nc2ccc(C)cc2)ccc1-c1cnco1
130	CCCCNC(=O)c1cccc(NC(=NC#N)Nc2ccc(-c3cnco3)c(OC)c2)c1
380	COc1cc(NC(=NC#N)Nc2cccc(OCCOc3ccccc3)c2)ccc1-c1cnco1
340	COc1cc(NC(=NC#N)Nc2ccccn2)ccc1-c1cnco1
240	COc1cc(NC(=NC#N)Nc2cccc(C)c2)ccc1-c1cnco1
16	COc1cc(N/C(=N/c2cccc(C/N=C(\NC#N)Oc3ccccc3)c2)NC#N)ccc1-c1cnco1
250	COc1cc(NC(=NC#N)Nc2ccccc2)ccc1-c1cnco1
